Results on four substances are retold here after publication PMC11066147 (Heliyon, 2024).

“Also recorded” adds a separate entry of the source.

In data set [1] the test system is clients from E. coli JM109 cells. Description: co-affinity assay coupled to LC-MS, clients from E. coli JM109. Format: binding. Summed up:
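Pull-down bait was His-tagged Hsp70 (wild type or linker-swap variant), immobilised on cobalt resin in TBS (10 mM Tris-HCl pH 7.5, 50 mM NaCl, 10 mM imidazole) for 4 h at 4 °C, then washed 5×. E. coli JM109 lysate (prey) was added overnight at 4 °C, followed by 5 washes. Elution used 290 mM imidazole. Eluates were run on silver-stained SDS-PAGE; unique bands were excised and identified by LC-MS.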

In data set [2] the test system is clients from E. coli ΔdnaK52 cells. Nature of the data set: co-affinity assay coupled to LC-MS, clients from E. coli ΔdnaK52. Format: binding.
Data set [3] deals with DnaK (Escherichia coli, UniProt P0A6Y8). The settings on record: SPR; presence of ATP. In general terms: Surface plasmon resonance follows binding to a sensor surface in real time, without labels.
Data set [4] relates to proteins. The settings on record: ref [33]; cited from earlier work.
The target in data set [5] is T1, PfHsp70-1 (Plasmodium falciparum, UniProt Q8IB24). Description: SPR self-association, immobilised ligand PfHsp70-1. Format: binding.
In data set [6] the target is T1, PfHsp70-1. As to conditions: previous study, ref [10], cited from earlier work.
Data set [7] concerns the target T2, PfHsp70-z (Plasmodium falciparum, UniProt Q8IC01).
T2 sequence (Q8IC01 1-873): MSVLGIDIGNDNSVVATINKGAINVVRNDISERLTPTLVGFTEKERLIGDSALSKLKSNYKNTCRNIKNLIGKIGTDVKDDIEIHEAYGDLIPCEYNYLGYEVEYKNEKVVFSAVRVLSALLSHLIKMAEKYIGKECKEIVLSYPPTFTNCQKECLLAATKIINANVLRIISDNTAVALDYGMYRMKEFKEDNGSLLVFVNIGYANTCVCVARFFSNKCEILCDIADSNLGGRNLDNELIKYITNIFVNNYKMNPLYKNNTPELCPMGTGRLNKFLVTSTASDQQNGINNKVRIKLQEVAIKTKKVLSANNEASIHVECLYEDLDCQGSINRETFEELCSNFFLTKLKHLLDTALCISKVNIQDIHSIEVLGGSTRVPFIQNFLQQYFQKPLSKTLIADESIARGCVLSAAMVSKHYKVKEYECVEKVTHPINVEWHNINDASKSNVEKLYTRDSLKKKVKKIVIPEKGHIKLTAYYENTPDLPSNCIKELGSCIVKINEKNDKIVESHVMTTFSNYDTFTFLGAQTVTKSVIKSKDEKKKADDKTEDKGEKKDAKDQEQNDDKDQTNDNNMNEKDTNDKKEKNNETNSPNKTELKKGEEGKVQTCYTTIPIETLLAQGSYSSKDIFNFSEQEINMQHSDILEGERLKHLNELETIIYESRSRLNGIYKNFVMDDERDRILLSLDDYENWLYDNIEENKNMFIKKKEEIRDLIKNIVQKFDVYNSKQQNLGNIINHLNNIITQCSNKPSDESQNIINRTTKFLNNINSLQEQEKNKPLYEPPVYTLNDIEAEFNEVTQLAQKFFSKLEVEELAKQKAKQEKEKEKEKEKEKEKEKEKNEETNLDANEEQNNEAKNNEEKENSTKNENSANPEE
As to conditions: previous study, ref [10], cited from earlier work.

T1 sequence (Q8IB24 1-677): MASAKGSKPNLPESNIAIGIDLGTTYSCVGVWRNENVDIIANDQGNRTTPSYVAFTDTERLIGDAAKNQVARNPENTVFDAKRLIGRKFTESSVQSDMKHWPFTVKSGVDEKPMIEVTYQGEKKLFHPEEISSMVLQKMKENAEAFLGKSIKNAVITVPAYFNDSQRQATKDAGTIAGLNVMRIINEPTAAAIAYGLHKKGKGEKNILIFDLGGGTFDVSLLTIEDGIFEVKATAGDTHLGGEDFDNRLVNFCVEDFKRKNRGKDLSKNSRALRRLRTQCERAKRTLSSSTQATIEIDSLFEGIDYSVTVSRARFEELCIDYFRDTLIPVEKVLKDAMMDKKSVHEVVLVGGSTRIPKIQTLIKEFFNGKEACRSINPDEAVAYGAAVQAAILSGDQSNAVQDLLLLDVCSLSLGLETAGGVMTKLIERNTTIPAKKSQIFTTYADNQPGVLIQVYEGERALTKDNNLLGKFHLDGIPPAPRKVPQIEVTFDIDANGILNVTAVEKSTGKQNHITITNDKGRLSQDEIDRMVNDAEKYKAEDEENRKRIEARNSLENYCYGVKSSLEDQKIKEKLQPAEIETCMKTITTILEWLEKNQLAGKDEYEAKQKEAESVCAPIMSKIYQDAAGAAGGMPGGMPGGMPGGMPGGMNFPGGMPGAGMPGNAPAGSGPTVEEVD
DnaK, sequence (P0A6Y8 whole entry): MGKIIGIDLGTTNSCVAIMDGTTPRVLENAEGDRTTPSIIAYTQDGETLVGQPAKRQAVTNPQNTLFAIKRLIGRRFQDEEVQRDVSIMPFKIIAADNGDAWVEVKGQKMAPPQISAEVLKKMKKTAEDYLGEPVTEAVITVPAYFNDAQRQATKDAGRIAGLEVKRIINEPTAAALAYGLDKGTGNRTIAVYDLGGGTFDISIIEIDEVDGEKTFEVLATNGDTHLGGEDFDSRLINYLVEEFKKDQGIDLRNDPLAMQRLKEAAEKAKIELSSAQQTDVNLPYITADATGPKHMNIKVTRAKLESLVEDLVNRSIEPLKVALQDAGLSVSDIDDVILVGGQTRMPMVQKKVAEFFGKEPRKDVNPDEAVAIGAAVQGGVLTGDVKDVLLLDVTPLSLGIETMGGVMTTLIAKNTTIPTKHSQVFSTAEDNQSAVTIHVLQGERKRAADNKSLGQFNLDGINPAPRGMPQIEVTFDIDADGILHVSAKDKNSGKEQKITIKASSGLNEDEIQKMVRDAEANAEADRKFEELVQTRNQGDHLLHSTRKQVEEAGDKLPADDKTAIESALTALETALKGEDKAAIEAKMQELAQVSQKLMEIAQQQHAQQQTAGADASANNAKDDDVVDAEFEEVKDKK

With DnaK: E. coli Hsp70, recombinant, in data set [1], the “association with CH60/GroEL” value is recorded as “not with DnaK”, the “pI of a further group of clients” value is recorded as “around 9.5”, the “pI of majority of clients” value was 5.5–6.0 and the “pI of some unique clients” value is listed as “above 10”. In addition, the “size of most clients” value in data set [1] was “around 50 kDa”. For the same substance, in data set [1] (unique relative to the other chaperone), the “number of unique clients” value is reported as 41 clients. In data set [2], the “association with CH60/GroEL” value is listed as “associated with DnaK within the E. coli ΔdnaK52 cell background”, the “number of clients bound” value was 110 clients and the “size of another prominent client cluster” value is “above 100 kDa”. The “effect of ATP on self-association” value in data set [3] is reported as “promoted by ATP”. The “number of aggregation-prone (unstable) clients” value in data set [4] was roughly 180 proteins.

“PfHsp70-1: canonical cytosolic Hsp70 chaperone of Plasmodium falciparum, recombinant”: the “self-association without nucleotide vs ADP” value in data set [5] was “comparable affinity in the absence of nucleotide and in the presence of ADP”. For the same substance, the “effect of ATP on self-association” value in data set [5] (ATP vs apo- or ADP-states) is listed as “tenfold increase; also recorded: promoted by ATP”.

In the case of GFRLLLMYRF, in data set [6], the “effect of nucleotide on peptide affinity” value was “regulated by ADP/ATP”. Also, the “effect of nucleotide on peptide binding” value in data set [7] is on record as “nucleotide independent”.

GFRNNNMYRF: in data set [6], the “effect of nucleotide on peptide affinity” value was “regulated by ADP/ATP”. Further, the peptide preference entry in data set [6] (vs GFRLLLMYRF) and in data set [7] (vs GFRLLLMYRF) was “preferentially bind to the Asp-enriched peptide” in each case. Also, the “effect of nucleotide on peptide binding” value in data set [7] was “nucleotide independent”.
